As a reminder, the IC50 is the concentration that gives 50% inhibition. Broadly, the inhibition is the relative decrease from the control value, in per cent.

Experiment [1] concerns the target T1, Telomerase reverse transcriptase (Homo sapiens, UniProt O14746). The experiment in a line: Apparent telomerase inhibition by mixed mechanism.
In experiment [2] the target is T1, Telomerase reverse transcriptase. The experiment in a line: Dependence of telomerase inhibition on the ability to stack with G-tetrads. Conditions: concentration not given here. Summed up: (§1)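 HeLa cell extract (60 µg total protein) as the telomerase source in a primer-extension assay with 1 µM 5′-biotinylated (TTAGGG)3 primer, 1.2 µM 32P-dGTP, and 1 mM each of dATP and dTTP. Buffer was Tris-OAc at pH 8.5 with KOAc, MgCl2, BME and spermidine. Porphyrin was fixed at 25 µM and reactions ran at 37 °C for 30 min. Products were run on 8% denaturing PAGE and quantified by autoradiogram densitometry, giving % inhibition relative to a porphyrin-free control.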

For experiment [3] the target is unchanged. The experiment in a line: Effect of uncharged hydrogen bonding group on telomerase inhibition at 25 uM. Summed up: as §1
The target is the same in experiment [4]. The experiment in a line: Effect of meso group on telomerase inhibition at 25 uM. Summed up: as §1
Experiment [5] has the same target. The experiment in a line: Effect of substituent bulk on telomerase inhibition at 25 uM. Summed up:
as §1

Experiment [6] has the same target. The experiment in a line: Effect of combination of charged and hydrogen bonding groups on telomerase inhibition at 25 uM. Summed up: as §1
Experiment [7] has the same target. The experiment in a line: Effect of varying the number and disposition of charged groups around the compound nucleus on telomerase inhibition at 25 uM. The procedure, abridged: as §1
Experiment [8] shares this target. The experiment in a line: Apparent telomerase inhibition by G-quadruplex mechanism.
Experiment [9] has the same target. The experiment in a line: Percentage inhibition of human telomerase at 25 uM concentration in HeLa cell. Format: cell-based. The procedure, abridged:
as §1

Where “and” joins values, the source holds several entries; their conditions need not be identical. Equal entries are not always repeated.

T1 sequence (O14746 whole entry): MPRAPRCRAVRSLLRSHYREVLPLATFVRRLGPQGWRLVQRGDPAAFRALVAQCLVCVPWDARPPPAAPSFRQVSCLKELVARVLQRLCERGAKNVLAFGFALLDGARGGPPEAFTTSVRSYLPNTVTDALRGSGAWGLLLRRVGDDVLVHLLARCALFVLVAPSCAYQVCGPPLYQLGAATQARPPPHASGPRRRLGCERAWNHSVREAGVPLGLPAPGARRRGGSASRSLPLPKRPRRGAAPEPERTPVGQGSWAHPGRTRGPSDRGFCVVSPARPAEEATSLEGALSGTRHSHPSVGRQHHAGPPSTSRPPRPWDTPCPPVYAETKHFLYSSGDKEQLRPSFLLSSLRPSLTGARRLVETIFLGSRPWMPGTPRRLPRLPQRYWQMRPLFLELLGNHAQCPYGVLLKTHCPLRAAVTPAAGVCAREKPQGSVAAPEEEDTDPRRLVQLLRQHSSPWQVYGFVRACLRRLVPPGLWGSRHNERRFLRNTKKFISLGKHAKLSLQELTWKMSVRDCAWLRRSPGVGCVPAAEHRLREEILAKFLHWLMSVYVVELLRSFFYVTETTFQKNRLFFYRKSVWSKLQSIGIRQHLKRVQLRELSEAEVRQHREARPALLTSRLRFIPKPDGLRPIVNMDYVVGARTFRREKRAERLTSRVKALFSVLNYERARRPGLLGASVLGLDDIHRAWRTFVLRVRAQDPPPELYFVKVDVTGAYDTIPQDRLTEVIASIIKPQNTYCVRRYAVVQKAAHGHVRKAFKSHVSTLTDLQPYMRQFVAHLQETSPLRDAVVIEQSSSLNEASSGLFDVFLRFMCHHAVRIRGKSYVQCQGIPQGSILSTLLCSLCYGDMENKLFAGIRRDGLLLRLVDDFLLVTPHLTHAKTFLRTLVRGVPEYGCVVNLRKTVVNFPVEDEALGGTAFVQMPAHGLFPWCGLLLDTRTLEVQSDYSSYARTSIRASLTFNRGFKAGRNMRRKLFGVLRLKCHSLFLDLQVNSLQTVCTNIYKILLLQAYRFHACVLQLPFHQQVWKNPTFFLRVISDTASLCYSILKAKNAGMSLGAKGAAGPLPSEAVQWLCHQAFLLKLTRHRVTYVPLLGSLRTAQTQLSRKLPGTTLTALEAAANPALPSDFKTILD

Turning to `OCC[n+]1ccc(-c2c3nc(c(-c4cc[n+](CCO)cc4)c4ccc([nH]4)c(-c4cc[n+](CCO)cc4)c4ccc([nH]4)c(-c4cc[n+](CCO)cc4)c4nc2C=C4)C=C3)cc1`, the concentration for half-maximal inhibition (IC50) in experiment [1] was determined as 30 µM.

As for `C[n+]1ccc(-c2c3nc(c(-c4ccc(C(=O)NCCBr)cc4)c4nc(c(-c5cc[n+](C)cc5)c5ccc([nH]5)c(-c5cccc(C(=O)NCCBr)c5)c5ccc2[nH]5)C=C4)C=C3)cc1`, the IC50 in [1] is 15 µM.

For `C[n+]1cccc(-c2c3nc(c(-c4cc5ccccc5[n+](C)c4)c4ccc([nH]4)c(-c4ccc[n+](C)c4)c4nc(c(-c5cc6ccccc6[n+](C)c5)c5ccc2[nH]5)C=C4)C=C3)c1`, in experiment [1], the IC50 was 10 µM.

As for `C[n+]1cc(-c2c3nc(c(-c4cc5ccccc5[n+](C)c4)c4ccc([nH]4)c(-c4cc5ccccc5[n+](C)c4)c4ccc([nH]4)c(-c4cc5ccccc5[n+](C)c4)c4nc2C=C4)C=C3)cc2ccccc21`, the inhibition in experiment [2] is 14%; in experiment [3] it was 28%; in [4], 32%; in [5], 28%; in experiment [6] it was 30%; in experiment [7] it was 37%.

Regarding `C[n+]1ccc(-c2c3nc(c(-c4cc[n+](C)cc4)c4ccc([nH]4)c(-c4cc[n+](C)cc4)c4ccc([nH]4)c(-c4cc[n+](C)cc4)c4nc2C=C4)C=C3)cc1`, the inhibition in [2] was found to be 66%; in [3], 60%; in [4], 67%; in [5], 60%; in experiment [6], 60%; in experiment [7] it was 62%.

For `C[n+]1cccc(-c2c3nc(c(-c4ccc[n+](C)c4)c4ccc([nH]4)c(-c4ccc[n+](C)c4)c4ccc([nH]4)c(-c4ccc[n+](C)c4)c4nc2C=C4)C=C3)c1`, in experiment [8], the IC50 was 25 µM and 12 µM. Further, the inhibition in experiment [5] was determined as 50%.

As for `C[n+]1ccc(-c2c3nc(c(-c4cc[n+](C)cc4)c4ccc([nH]4)c(-c4cc[n+](C)cc4)c4nc(c(-c5cc[n+](C)cc5)c5ccc2[nH]5)C=C4)C=C3)cc1` [TMPYP4 CHLORIDE], in [8], the half-inhibitory concentration (IC50) was 6.25 µM and 10 µM.

`C[n+]1cccc(-c2c3ccc([nH]3)c(-c3cc4ccccc4[n+](C)c3)c3nc(c(-c4cc5ccccc5[n+](C)c4)c4nc(c(-c5cc6ccccc6[n+](C)c5)c5ccc2[nH]5)C=C4)C=C3)c1`: the concentration for half-maximal inhibition (IC50) in [1] came out at 5 µM.

Turning to `CC1=C(CCNCCN)c2cc3[nH]c(cc4[nH]c(cc5nc(cc1n2)C(C)=C5CCNCCN)c(C)c4CCNCCN)c(CCNCCN)c3C`, the inhibition in [9] is 0%.

(Values after ChEMBL document CHEMBL1134646, “Quadruplex-interactive agents as telomerase inhibitors: synthesis of porphyrins and structure-activity relationship for the inhibition of telomerase” (J Med Chem, 2001).)
